Assay outcomes: PubChem BioAssay, several laboratories
Sampled rows, rich in hits. Any-hit rate of the full collection: about 1.6%.
ASAP1 GAP inh: ASAP1 ArfGAP inhibition | 360,000 compounds, 0.19% hits | ASAP1-stimulated ARF1 GTP hydrolysis, GDP FP detection | inhibition, % at 16.5 µM | Q9ULH1; in the data active = inhibition above about 25%;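 note: 0% = vehicle with enzyme and substrate and 100% = no enzyme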
ARFGAP1 inhibitor: inhibitors of rat ARFGAP1. Q62848. Arfgap1-stimulated ARF1 GTP hydrolysis, GDP FP detection. inhibition, % at 16.5 µM. 360,000 compounds, 0.26% hits;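 active = inhibition above a per-plate limit, mean inhibition of low control wells plus 3 SD, cut at about 25% in these data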;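 note: 0% = DMSO wells with enzyme and 100% = wells lacking Arfgap1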
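Material: truncated rat Arfgap1 GAP domain; Incubation: compound-enzyme preincubation 20 min, reaction 120 min, detection 60 min, 25 °C; Read-out: percent inhibition of Arfgap1-stimulated GTP hydrolysis; Technique: FP, GDP Alexa 633 tracer displaced from anti-GDP antibody, 620/688 nm; Controls: No-Arfgap1 wells (100%) versus DMSO full-reaction wells (0%); Replication: single well per compound.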
Cardio protect: myocardial damage modulation in H9c2 cells | protection from H2O2 cell death, % at 20 µM | 360,000 compounds, 0.63% hits | H9c2 cardiomyocytes, H2O2 injury protection, ATPLite, 2 h;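 active = compounds giving at least 50% protection of heart cells from peroxide-induced death in the single-dose screen, raw or plate-pattern-corrected value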;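 note: 0% = DMSO wells with peroxide and 100% = DMSO wells without peroxide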
Neddylation inh: inhibitors of human cullin neddylation | TR-FRET cullin neddylation, biochemical | inhibition, % at 25 µM | 360,000 compounds, 0.58% hits | AID 651699; in the data active = inhibition above about 36%
Target sequence (P61081 whole entry, looked up): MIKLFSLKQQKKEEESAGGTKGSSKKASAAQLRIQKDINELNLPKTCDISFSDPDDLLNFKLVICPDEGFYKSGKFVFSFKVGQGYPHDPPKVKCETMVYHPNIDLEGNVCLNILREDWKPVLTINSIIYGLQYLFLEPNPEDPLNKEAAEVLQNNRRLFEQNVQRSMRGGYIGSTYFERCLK
Target sequence (Q13564 whole entry, looked up): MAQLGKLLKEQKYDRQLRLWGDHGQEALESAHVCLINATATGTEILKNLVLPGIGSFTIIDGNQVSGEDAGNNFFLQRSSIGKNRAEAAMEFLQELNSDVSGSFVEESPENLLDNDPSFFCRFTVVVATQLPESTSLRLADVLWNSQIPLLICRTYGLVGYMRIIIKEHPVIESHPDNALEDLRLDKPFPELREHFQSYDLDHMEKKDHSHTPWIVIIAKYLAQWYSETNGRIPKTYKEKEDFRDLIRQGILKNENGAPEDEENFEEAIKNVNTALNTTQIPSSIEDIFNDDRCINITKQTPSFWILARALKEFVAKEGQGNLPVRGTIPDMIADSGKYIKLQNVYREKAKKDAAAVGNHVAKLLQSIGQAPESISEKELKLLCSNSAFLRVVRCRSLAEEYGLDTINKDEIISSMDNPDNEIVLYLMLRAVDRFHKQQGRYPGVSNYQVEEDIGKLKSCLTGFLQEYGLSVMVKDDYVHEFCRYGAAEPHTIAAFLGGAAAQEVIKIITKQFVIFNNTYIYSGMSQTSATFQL
ASAP1 inh confirm: ASAP1 inhibition confirmed; shares compounds with ASAP1 GAP inh; ASAP1-stimulated Arf1 GTPase, GDP fluorescence polarization; inhibition, % at 16.5 µM; 620 compounds, 37% hits; AID 624431;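 active = mean inhibition over triplicates exceeds the hit threshold derived for the earlier primary screening run, cut at about 25% in these data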
* hit, by the source's call; . = not tested or not shown.

SMILES	ASAP1 GAP inh	ARFGAP1 inhibitor	Cardio protect	Neddylation inh	ASAP1 inh confirm
CC(=O)Nc1ccc(Sc2ccc([N+](=O)[O-])o2)cc1	31*	1	-18	7	1
N#CC1=C(c2ccc(-c3ccccc3)cc2)COC1=O	29*	4	-1	13	41*
N#Cc1cccc(NC(=O)CSc2ccc3c4c(cccc24)C(=O)c2ccccc2-3)c1	100*	24	12	-24	111*
C=CCN(CC=C)CCOc1cc(C)ccc1[N+](=O)[O-]	25*	-8	-8	5	0
COc1ccnc(Oc2ccc(F)cc2)c1C(=O)N/C=N/OCc1ccc(F)cc1Cl	-5	-3	28	5	.
CCCCC[C@H](O)/C=C/C1C(=O)C=C[C@H]1C/C=C\CCCC(=O)OC (stereo partly drawn)	5	-3	1	0	.
Cc1ccc(C(=O)O/N=C/c2c(C)nn(C)c2Cl)cc1	27*	4	-4	-1	0
COc1ccc(Cl)cc1/C=C/c1ccc2cccc(O)c2n1	-6	-2	41	5	.
CC1CCCCN1C(=O)COC(=O)c1cc([N+](=O)[O-])ccc1N1CCOCC1 (stereo not drawn)	29*	3	-3	-12	4
CCN(CC)c1nc(N)c2c(N)nc(OC)cc2c1C#N	34*	12	-2	-17	-2
CC(=O)Nc1ccc(CN(C)c2c(C)nc3ccc(C(=O)Nc4ccc(Cl)c(Cl)c4)cn23)cc1	20	-1	11	7	.
O=C(COC(=O)c1cnccn1)NC1CCCc2ccccc21 (stereo not drawn)	48*	-6	10	-2	4
Cc1cc(C)n2nc(-c3ccccc3)cc2n1	1	-6	-4	.	.
COc1ccc(C(=O)NC(=S)Nc2ccc3oc(=O)ccc3c2)cc1	59*	14	-10	-10	78*
Cc1cc(C)c2c(c1)NC(C(=O)O)C1CC=CC21 (stereo not drawn)	38*	30*	5	1	35*
Cc1ccc(CNC(=O)[C@@H](Cc2ccccc2)NC(=O)[C@H]2O[C@@H](n3ccc(N)nc3=O)[C@H](O)[C@@H]2O)o1	-3	-8	.	.	.
O=C(Nc1ccc([N+](=O)[O-])cc1)Nc1ccc(OC(F)F)c(Cl)c1	27*	14	-14	-20	23
O=C(CSc1nn(-c2ccccc2)c(=S)s1)Nc1ncccn1	26*	12	1	3	44*
COc1ccc(S(=O)(=O)Nc2cc3c4c(c2)CC(=O)N4CCC3)cc1OC	0	-12	20	-4	.
Oc1ccc(Br)cc1CNc1cnc2ccccc2c1	9	10	-14	35	.
COc1ccccc1C(=O)N1CCN(c2ccc(N3CCOCC3)nn2)CC1	5	-1	11	.	.
COc1ccc(C(=O)Nc2nc3cc4c(cc3s2)OCO4)c(OC)c1	31*	8	-9	.	41*
C(=N\NC1=Nc2cccc3cccc1c23)/c1ccccc1	19	-2	-15	-22	.
COc1ccc2nc(NC(=O)c3cccc(N4C(=O)CCC4=O)c3)sc2c1	26*	-2	-15	19	9
O=C(Nc1cccc(CNCCc2c[nH]c3ccccc23)c1)c1ccccc1Cl	29*	3	6	-1	7
SMILES	ASAP1 GAP inh	ARFGAP1 inhibitor	Cardio protect	Neddylation inh	ASAP1 inh confirm
Cn1cc(SCC(=O)NC2CCCCC2)c2ccccc21	27*	16	-2	4	13
O=C(NCc1ccncc1)c1ccccc1Nc1ccc(SC(F)F)cc1	28*	2	3	8	15
Cc1noc(C)c1COc1ccc(C(=O)OCC(=O)NCc2ccccc2Cl)cc1	28*	8	2	3	2
CCCCCCCCN1C(=O)[C@@H](CC(=O)NCc2ccc(C)o2)C[C@@]2(C(=O)OC)C1=C[C@H](C1CCCC1)O[C@@H]2C	6	-3	.	.	.
COc1cc(OC)c2ccc(=O)oc2c1C(CC(=O)N1CCOCC1)c1ccc2c(c1)OCO2 (stereo not drawn)	-6	1	12	14	.
CC(NNC(=S)N1CCCCCC1)c1ccc2ccccc2n1 (stereo not drawn)	-13	4	0	-11	.
Cc1nc(SCC(=O)Nc2c(C)nn(C)c2C)c2cnn(-c3ccccc3)c2n1	25*	6	-15	-7	5
Cc1ccccc1C(=O)N[C@@H](Cc1cccnc1)C(=O)N1CCC[C@H]1C(=O)NCCc1ccccc1Cl	-11	-10	.	.	.
CC(C)(C)NC(=O)CN(C(=O)CCC(=O)Nc1nccs1)c1ccccc1F	9	8	8	-2	.
CC1C(=O)N2CCCc3cc(NC(=O)C(=O)NCc4ccc5c(c4)OCO5)cc1c32 (stereo not drawn)	1	-2	6	1	.
O=C(COc1ccc(/C=N/NC(=O)c2cc3ccccc3o2)cc1Br)Nc1ccccc1	75*	17	-8	.	84*
CCC(=O)Nc1ccc(NC(=O)c2oc3ccccc3c2C)cc1	-6	-14	14	14	.
CCOc1ccc(Cl)cc1-c1cc(C(=O)NC2CCCCC2)[nH]n1	-1	-3	-8	-19	.
CC1(C)CC(CCC(=O)Nc2ccc(S(N)(=O)=O)cc2)C(=O)O1 (stereo not drawn)	25*	-5	-6	7	-4
Cc1ccc(-c2n[nH]c(=O)c3ccccc23)cc1S(=O)(=O)N(C)CCO	1	-2	35	-3	.
O=C(CSc1ccc2nnc(-c3ccc(Cl)cc3)n2n1)N1CCCc2ccccc21	-5	-2	25	6	.
O=C1[C@@H]2CSCN2C(=O)CN1Cc1c(F)cccc1Cl	26*	-2	-2	1	-6
Cc1[nH]c2ccccc2c1CC(=O)Nc1ccc(Nc2cccnc2)c(Br)c1	27*	21	.	.	16
CC1(C)Cc2nc3sc4c(=O)n(CC(=O)NCc5ccco5)cnc4c3cc2CO1	25*	0	-5	1	8
COc1cc2c(cc1OC)C(c1cc(Br)ccc1F)N(C(=O)CCl)CC2 (stereo not drawn)	-1	-12	-4	-1	.
COC(=O)[C@]12C[C@H](CC(=O)NCCCCc3ccccc3)C(=O)N(Cc3ccccc3)C1=C[C@H](C1CCCC1)O[C@@H]2C	-8	10	.	.	.
O=C1c2cnc3ncnn3c2CC2c3ccccc3CCN12 (stereo not drawn)	13	-3	7	.	.
O=C(N/N=C/c1cccc([N+](=O)[O-])c1)c1cc2c(ccc3ccccc32)o1	11	-4	1	5	.
Nc1sccc1C(=O)NC1CC1	2	-8	.	1	.
COC(=O)c1cc2c(c3c4ccccc4n(S(=O)(=O)c4ccc(OC)cc4)c13)C(=O)N(Cc1ccc(C(F)(F)F)cc1)C2	-10	0	.	.	.
